Published values of several laboratories.
Each line is one published result; the experiments were not run side by side.
KCNA1: Potassium voltage-gated channel subfamily A member 1 (KCNA1, Homo sapiens, UniProt Q09470)
INSR: Insulin receptor (INSR, Homo sapiens, UniProt P06213)

For CC[C@H](C)[C@H](NC(=O)[C@H](CCC(N)=O)NC(=O)[C@H](CCCNC(=N)N)NC(=O)[C@H](CO)NC(=O)[C@H](Cc1c[nH]cn1)NC(=O)[C@@H]1CCCN1C(=O)[C@H](C)NC(=O)[C@H](CO)NC(=O)[C@H](CC(C)C)NC(=O)CNC(=O)[C@@H]1CCCN1C(=O)[C@H](CCC(N)=O)NC(=O)[C@H](CCC(N)=O)NC(=O)[C@H](CCCNC(=N)N)NC(=O)[C@H](CO)NC(=O)CNC(=O)[C@H](CO)NC(=O)[C@H](CO)NC(=O)[C@H](CCC(=O)O)NC(=O)[C@@H]1CCCN1C(=O)[C@@H]1CCCN1C(=O)[C@@H]1CCCN1C(=O)[C@H](CO)NC(=O)[C@H](CC(C)C)NC(=O)[C@H](CO)NC(=O)[C@@H](NC(=O)CN)[C@@H](C)O)C(=O)N1CCC[C@H]1C(=O)N[C@@H](C)C(=O)N1CCC[C@H]1C(=O)N[C@@H](CCC(N)=O)C(=O)NCC(=O)N[C@@H](C)C(=O)N[C@H](C(=O)N[C@@H](CC(C)C)C(=O)N[C@H](C(=O)N[C@@H](CCC(N)=O)C(=O)N[C@@H](CCCNC(=N)N)C(=O)N[C@@H](CCC(=O)O)C(=O)N[C@@H](CCCCN)C(=O)N[C@@H](CC(=O)O)C(=O)N[C@@H](CC(C)C)C(=O)N1CCC[C@H]1C(=O)N[C@@H](CC(N)=O)C(=O)N[C@@H](Cc1ccc(O)cc1)C(=O)N[C@@H](CC(N)=O)C(=O)N[C@@H](Cc1c[nH]c2ccccc12)C(=O)N[C@@H](CC(N)=O)C(=O)N[C@@H](CO)C(=O)N[C@@H](Cc1ccccc1)C(=O)NCC(=O)N[C@@H](CC(C)C)C(=O)N[C@@H](CCCNC(=N)N)C(=O)N[C@@H](Cc1ccccc1)C(N)=O)C(C)C)C(C)C, the Emax was 94.9% (KiSS-1 receptor (KISS1R, Homo sapiens, UniProt Q969F8, Y302A); inositol phosphate, agonist; HEK293).
CNCCCC12CCC(c3ccccc31)c1ccccc12 has an inhibition of 50.2% (KCNA1; ion current, inhibitor, patch clamp; 30 µM).
The inhibition of O=C(Cn1cc(C=CC(=O)c2ccc(F)cc2)nn1)Nc1nc(-c2ccccc2)cs1 is reported as 35.8% (Collagenase 3 (MMP13, Homo sapiens, UniProt P45452); enzyme activity, inhibitor; 0.5 µM).
With CCCN1C[C@H](CSC)C[C@@H]2c3cccc4[nH]cc(c34)C[C@H]21 the inhibition was 19.6% (KCNA1; ion current, inhibitor, patch clamp; 10 µM).
COc1cc(-c2cncc3c2CN(C)Cc2cc(N4CCNCC4)ccc2-3)cc(OC)c1OC gave a remaining activity of 112% (Serine/threonine-protein kinase N2 (PKN2, Homo sapiens, UniProt Q16513); enzyme activity, inhibitor; 1 µM).
For C=CC(=O)N1CCC(COCC(=O)N2CCN(c3nc(-c4cnc(N)nc4C(F)F)nc(N4CCOC[C@@H]4C)n3)CC2)CC1, the remaining binding was 79% (Dual specificity protein kinase CLK2 (CLK2, Homo sapiens, UniProt P49760); binding, competition with immobilised ligand; 1 µM).
With Cc1cc([C@@H](C)Nc2ccccc2C(=O)O)c2nc(N3CCC(F)(F)CC3)c(C#N)c(=O)n2c1 the remaining binding was 100% (INSR; binding, competition with immobilised ligand; 1 µM).
Nc1c(Br)cc(Br)cc1CN[C@H]1CC[C@H](O)CC1 gave an inhibition of 16.8% (KCNA1; ion current, inhibitor, patch clamp; 30 µM).
The remaining activity of CNc1ncc2c(/C=C/C(=O)N3CCC(OC)CC3)nn(Cc3cccc(C(F)(F)F)c3)c2n1 is reported as 90% (Serine/threonine-protein kinase 38-like (STK38L, Homo sapiens, UniProt Q9Y2H1); enzyme activity, inhibitor, radiometric; 1 µM).
Cc1cc(NC(=O)c2cccc(NC(=O)/C=C/CN(C)C)c2)ccc1Nc1nccc(-c2cccnc2)n1 has a remaining binding of 81% (INSR; binding, competition with immobilised ligand; 1 µM).
